In article PMC3331960 (Nature chemical biology, 2012):
Values joined by “and” are separate entries in the source; they are usually repeats but may differ in a detail not shown here. Equal values may be shown once. Each block holds one molecule with its values, some of them ahead of it. Where no end group is shown, it is not given here. The star is where a group is joined. Biotin = O=C1N[C@H]2[C@H](CS[C@H]2CCCCC(=O)*)N1

What was measured:
TIR1-IAA7 interaction = target: T1, TIR1-IAA7 interaction (Arabidopsis thaliana, UniProt Q38825+Q570C0); experiment: LexA yeast two-hybrid, auxin-induced TIR1-IAA7 interaction; format: cell-based; details: 50 μM auxins in selective media
T1 sequence (Q570C0 1-594): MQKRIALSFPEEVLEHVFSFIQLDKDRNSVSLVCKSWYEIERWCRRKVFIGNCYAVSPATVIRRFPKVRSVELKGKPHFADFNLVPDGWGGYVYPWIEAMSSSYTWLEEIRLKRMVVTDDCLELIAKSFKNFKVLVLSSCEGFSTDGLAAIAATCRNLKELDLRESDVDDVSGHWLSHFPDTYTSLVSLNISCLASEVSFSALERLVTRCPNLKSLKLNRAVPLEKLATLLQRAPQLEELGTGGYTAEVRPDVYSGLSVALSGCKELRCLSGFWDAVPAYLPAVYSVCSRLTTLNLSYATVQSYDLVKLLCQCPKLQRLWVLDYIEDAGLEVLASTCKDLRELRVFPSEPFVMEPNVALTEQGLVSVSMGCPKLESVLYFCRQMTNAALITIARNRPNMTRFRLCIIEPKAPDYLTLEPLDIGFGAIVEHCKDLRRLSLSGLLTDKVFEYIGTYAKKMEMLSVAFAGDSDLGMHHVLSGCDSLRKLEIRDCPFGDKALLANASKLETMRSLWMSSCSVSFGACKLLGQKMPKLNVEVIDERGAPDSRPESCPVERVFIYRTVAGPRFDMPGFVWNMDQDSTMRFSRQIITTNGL
T1 sequence (Q38825 1-243): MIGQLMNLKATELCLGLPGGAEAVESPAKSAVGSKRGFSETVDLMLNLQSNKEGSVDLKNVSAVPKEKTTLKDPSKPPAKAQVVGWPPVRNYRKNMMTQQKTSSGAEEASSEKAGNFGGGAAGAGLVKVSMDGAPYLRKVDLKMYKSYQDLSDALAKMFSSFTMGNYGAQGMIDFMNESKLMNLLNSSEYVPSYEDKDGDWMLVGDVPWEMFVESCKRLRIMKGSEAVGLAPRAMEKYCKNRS

TIR1-IAA7 DII [1] = target: T2, TIR1-IAA7 DII (Arabidopsis thaliana, UniProt Q38825+Q570C0, DEL96-243); experiment: Surface plasmon resonance, TIR1 over immobilized IAA7 DII peptide; format: binding; details: for TIR1 association with the DII peptide (SPR): co-injection of TIR1 with auxin, vs no auxin; for dissociation of the TIR1-IAA7 DII complex (SPR): 50 μM ligand concentration
TIR1-IAA7 = target: T3, TIR1-IAA7 (Arabidopsis thaliana, UniProt Q38825+Q570C0); experiment: [3H]-IAA radioligand binding; details: for Ki: Ki (Mean ± SEM), TIR1-IAA7, cold competitor vs [3H] IAA
T3 sequence (Q570C0 1-594): T1 sequence (Q570C0 1-594)
T3 sequence (Q39255 1-160 partner): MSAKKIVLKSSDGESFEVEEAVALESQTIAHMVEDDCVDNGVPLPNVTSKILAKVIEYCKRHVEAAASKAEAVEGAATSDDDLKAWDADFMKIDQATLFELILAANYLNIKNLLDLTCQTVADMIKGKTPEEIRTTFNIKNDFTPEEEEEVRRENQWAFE
T3 sequence (Q38825 1-243): T1 sequence (Q38825 1-243)
Outline: (§1)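 ASK1-TIR1 or ASK1-AFB5 (0.44 μg, insect cells) with E. coli GST-IAA7 (1:10 molar), >1 h at 4°C in pH 8.0 Tris binding buffer. KD from [³H]-IAA saturation binding. Ki from competition with cold 1-NAA, 2,4-D or picloram against fixed [³H]-IAA (5–100 nM), fitted to a one-site competition model by nonlinear regression. Filter binding with scintillation read-out; triplicates.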

[2] = system: Arabidopsis wild type plants (Col-0); experiment: Root elongation assay of seedlings; format: in vivo, Arabidopsis thaliana; details: 40 or 80 nM 2,4-D, 4 days, Col-0 seedlings
Outline: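 Seedlings grown 5 days on MS medium, then transferred to medium with 2,4-D. Root elongation was measured after 4 more days and expressed as a proportion of growth without auxin. Col-0, tir1-1 and tir1-1 afb2-3 were tested; error bars are STDEV.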

AFB5-IAA7 DII = AFB5-IAA7 DII (Arabidopsis thaliana, UniProt Q38825+Q9LTX2, DEL96-243); experiment: Surface plasmon resonance, AFB5 over immobilized IAA7 DII peptide; format: binding; details: 50 μM picloram
AFB5-IAA7 = AFB5-IAA7 (Arabidopsis thaliana, UniProt Q38825+Q9LTX2); experiment: [3H]-IAA radioligand binding
Outline: as §1

TIR1-IAA14 = TIR1-IAA14 (Arabidopsis thaliana, UniProt Q38832+Q570C0); experiment: [3H]-IAA homologous competitive binding, TIR1-IAA14; details: TIR1-IAA14, homologous competition
Outline: (§2)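 Homologous competition: insect-cell ASK1-TIR1 (0.44 μg) plus E. coli GST-Aux/IAA (1:10 molar), in pH 8.0 Tris binding buffer, >1 h at 4°C. Fixed [³H]-IAA (5, 10, 25 or 100 nM, kept below half the IC50) with rising cold IAA. Filter binding, scintillation counting. Specific binding fitted to a one-site competition model by nonlinear regression. Independent assays run in triplicate.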

TIR1-IAA3 = TIR1-IAA3 (Arabidopsis thaliana, UniProt Q38822+Q570C0); experiment: [3H]-IAA saturation binding, TIR1-IAA3; details: Kd (Mean ± SEM)
Outline: (§3)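 Saturation binding: insect-cell ASK1-TIR1 (0.44 μg) with GST-tagged full-length, truncated or degron-mutated IAA protein from E. coli (1:10 molar). Incubated >1 h at 4°C in pH 8.0 Tris/NaCl/glycerol/Tween buffer with at least six [³H]-IAA concentrations either side of the KD. Filter-trapped and scintillation counted; nonspecific binding determined with 1000x cold IAA. KD by nonlinear regression; independent assays in triplicate.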

TIR1-IAA7 K35Q R36Q = TIR1-IAA7 K35Q R36Q (Arabidopsis thaliana, UniProt Q38825+Q570C0, K35Q/R36Q); experiment: [3H]-IAA binding at 200 nM, TIR1-IAA7 K35Q R36Q; details: 200 nM [3H]-IAA, Lys35Gln Arg36Gln mutant compared to TIR1-IAA7
TIR1-IAA17 = TIR1-IAA17 (Arabidopsis thaliana, UniProt P93830+Q570C0); experiment: [3H]-IAA homologous competitive binding, TIR1-IAA17; details: Kd (Mean ± SEM), TIR1-IAA17, homologous competition
Outline: as §2

IAA7 DII = IAA7 DII (Arabidopsis thaliana, UniProt Q38825); experiment: [3H]-IAA binding at 200 nM, IAA7 DII peptide alone; details: 200 nM [3H] IAA
Outline: (§4)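 ASK1-TIR1 (tagged, co-expressed in Hi5 insect cells) and GST-Aux/IAA or mutant (E. coli), at 0.44 μg and 1:10 molar ratio as applicable, or synthetic biotinylated degron peptide. Incubated >1 h at 4°C in Tris-HCl pH 8.0/200 mM NaCl/10% glycerol/0.1% Tween 20 with [³H]-IAA (20 Ci/mmol). Trapped on PEI-treated glass-fibre filters, washed thrice, scintillation counted. Nonspecific binding determined with 1000x cold IAA.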

IAA7 = IAA7 (Arabidopsis thaliana, UniProt Q38825); experiment: [3H]-IAA binding at 200 nM, IAA7 alone; details: 200 nM [3H] IAA
Outline: as §4

TIR1-DI-DII = TIR1-DI-DII (Arabidopsis thaliana, UniProt Q38825+Q570C0); experiment: [3H]-IAA saturation binding, TIR1-DI-DII
Outline: as §3

TIR1-IAA31 = TIR1-IAA31 (Arabidopsis thaliana, UniProt Q570C0+Q8H174); experiment: [3H]-IAA binding, TIR1-IAA31
Outline: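 ASK1-TIR1 (insect cells, 0.44 μg) and full-length GST-IAA31 (E. coli, 1:10 molar) were incubated with [³H]-IAA >1 h at 4°C in pH 8.0 Tris buffer, then filter-bound and scintillation counted. KD came from nonlinear regression of saturation and/or homologous competition binding data; independent assays run in triplicate.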

TIR1-slr = experiment: [3H]-IAA binding at 200 nM, TIR1-ASK1 with slr; design: species or system Arabidopsis thaliana; details: 200 nM [3H] IAA, TIR1-ASK1 and slr
Outline: as §4

TIR1-IAA7 DII [3] = target: T2, TIR1-IAA7 DII; experiment: [3H]-IAA saturation binding, TIR1 with biotinylated IAA7 DII peptide; details: Kd (Mean ± SEM), TIR1-biotinylated peptide DII of IAA7, saturation binding
TIR1-IAA12 GWPPVR = TIR1-IAA12 GWPPVR (Arabidopsis thaliana, UniProt Q38830+Q570C0, G77R/I76V); experiment: [3H]-IAA saturation binding, TIR1-IAA12 GWPPVR
Outline: as §3

TIR1-bdl = TIR1-bdl (Arabidopsis thaliana, UniProt Q570C0); experiment: [3H]-IAA binding at 200 nM, TIR1-ASK1 with bdl; details: 200 nM [3H] IAA, TIR1-ASK1 and bdl
Outline: as §4

TIR1 = TIR1 (Arabidopsis thaliana, UniProt Q570C0); experiment: [3H]-IAA binding at 200 nM, TIR1 alone; details: 200 nM [3H] IAA
Outline: as §4

TIR1-IAA7^axr2-1 = TIR1-IAA7^axr2-1 (Arabidopsis thaliana, UniProt Q38825+Q570C0, P87S); experiment: [3H]-IAA binding at 200 nM, TIR1-IAA7 axr2-1; details: 200 nM [3H] IAA
Outline: as §4

TIR1-IAA28 = TIR1-IAA28 (Arabidopsis thaliana, UniProt Q570C0+Q9XFM0); experiment: [3H]-IAA homologous competitive binding, TIR1-IAA28; details: Kd (Mean ± SEM), TIR1-IAA28, homologous competition
Outline: as §2

TIR1-IAA1 = TIR1-IAA1 (Arabidopsis thaliana, UniProt P49677+Q570C0); experiment: [3H]-IAA homologous competitive binding, TIR1-IAA1; details: Kd (Mean ± SEM), TIR1-IAA1, homologous competition
Outline: as §2

TIR1-IAA7 K35Q = TIR1-IAA7 K35Q (Arabidopsis thaliana, UniProt Q38825+Q570C0, K35Q); experiment: [3H]-IAA binding at 200 nM, TIR1-IAA7 K35Q; details: 200 nM [3H]-IAA, Lys35Gln mutant compared to TIR1-IAA7
TIR1-ASK1 complex = target: T4, TIR1-ASK1 complex (Arabidopsis thaliana, UniProt Q570C0;Q39255); experiment: SPR
T4 sequence 1: T1 sequence (Q570C0 1-594)
T4 sequence 2: T3 sequence (Q39255 1-160 partner)

Molecule: O=C(O)COc1ccc(Cl)cc1Cl [2,4-D, 2,4-dichlorophenoxyacetic acid]
Ki (TIR1-IAA7): 248 to 1000 nM | root elongation [2]: inhibits root growth elongation | TIR1-IAA7 interaction in yeast (β-galactosidase expression) (TIR1-IAA7 interaction): promoted TIR1-IAA7 interaction, but not to the same extent as IAA | dissociation of the TIR1-IAA7 DII complex (SPR) (TIR1-IAA7 DII [1]): much more rapid dissociation rate | TIR1 association with the DII peptide (SPR) (TIR1-IAA7 DII [1]): enhanced association with the peptide

Molecule: Nc1c(Cl)c(Cl)nc(C(=O)O)c1Cl [picloram, 4-amino-3,5,6-trichloro-2-pyridinecarboxylic acid]
Ki (TIR1-IAA7): 3900 ± 910 nM | TIR1-IAA7 interaction in yeast (β-galactosidase expression) (TIR1-IAA7 interaction): promoted TIR1-IAA7 interaction, but not to the same extent as IAA | dissociation of the TIR1-IAA7 DII complex (SPR) (TIR1-IAA7 DII [1]): rapid dissociation | TIR1 association with the DII peptide (SPR) (TIR1-IAA7 DII [1]): enhanced association with the peptide | assembly of the AFB5-IAA7 complex (SPR) (AFB5-IAA7 DII): promotes rapid assembly | Ki (AFB5-IAA7; Ki (Mean ± SEM), AFB5-IAA7, cold competitor vs [3H] IAA): 54.9 nM and 54.7 nM

Molecule: Biotin-AKAQVVGWPPVRNYRKN [Biotinylated DII IAA7 peptide (SPR)]
binding result (TIR1-ASK1 complex): binds

More lines, main results first:

TIR1 association with the DII peptide (SPR) (TIR1-IAA7 DII [1]): enhanced association with the peptide
Molecule: O=C(O)Cc1cccc2ccccc12 [1-NAA, 1-naphthaleneacetic acid]
TIR1-IAA7 interaction in yeast (β-galactosidase expression) (TIR1-IAA7 interaction): promoted TIR1-IAA7 interaction, but not to the same extent as IAA

Kd (TIR1-IAA14): 10.1 nM | Kd (TIR1-IAA3): 17 ± 3.43 nM | auxin binding diminished (TIR1-IAA7 K35Q R36Q): around 50% | Kd (TIR1-IAA17): 33 ± 3 nM | binding of [3H] IAA (IAA7 DII): lacked appreciable binding | binding of [3H] IAA (IAA7): lacked appreciable binding | Kd (TIR1-IAA7): 17.8 ± 7.81 nM | Kd (TIR1-DI-DII): 13.8 ± 4.63 nM | Kd (TIR1-IAA31): > 1000 nM | specific binding of [3H] IAA (TIR1-slr): abolish specific auxin binding | Kd (TIR1-IAA7 DII [3]): 218 nM | Kd (TIR1-IAA12 GWPPVR): 72.5 ± 21.6 nM | specific binding of [3H] IAA (TIR1-bdl): abolish specific auxin binding | binding of [3H] IAA (TIR1): lacked appreciable binding | TIR1 association with the DII peptide (SPR) (TIR1-IAA7 DII [1]): enhanced association with the peptide | binding of [3H] IAA (TIR1-IAA7^axr2-1): did not bind auxin | Kd (TIR1-IAA28): ~75 nM and 75 nM | Kd (TIR1-IAA1): 44.3 ± 6.67 nM | Kd (AFB5-IAA7): 51.3 ± 12.6 nM | auxin binding diminished (TIR1-IAA7 K35Q): around 50%
Molecule: O=C(O)Cc1c[nH]c2ccccc12 [IAA, Indole-3-acetic acid]
